In ChEMBL document CHEMBL1921681, “Difluoromethylbenzoxazole pyrimidine thioether derivatives: a novel class of potent non-nucleoside HIV-1 reverse transcriptase inhibitors” (J Med Chem, 2011):
In brackets after ≈: the same amount, converted by molar mass.

Tests used:
[1] = system: Human immunodeficiency virus 1; assay: Antiviral activity against Human immunodeficiency virus 1 3B infected in human MT4 cells stably transformed with HIV1 LTR-EGFP after 3 days by fluorescence microscopic analysis; format: functional, organism-based; settings: MT4, 72 h
Procedure, shortened: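 MT4 cells carrying an HIV LTR-EGFP reporter (150 000 cells/mL) infected with HIV-1 IIIB at MOI 0.01, with or without graded inhibitor concentrations. After 3 days, replication read as EGFP fluorescence and expressed as EC50. Cell line maintained in RPMI 1640 with 10% heat-inactivated FCS, 2 mM L-glutamine, gentamicin, G418, at 37 °C, 5% CO2.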

[2] = Aqueous solubility of the compound; format: physicochemical; settings: buffer
[3] = system: Human immunodeficiency virus 1; assay: Antiviral activity against Human immunodeficiency virus 1 HXB2 harboring reverse transcriptase K103N and Y181C mutant infected in human MT4 cells stably transformed with HIV1 LTR-EGFP after 3 days by fluorescence microscopic analysis; format: functional, organism-based; settings: Human immunodeficiency virus 1, HXB2, MT4, 72 h
Cytochrome P450 3A4 = Cytochrome P450 3A4 (Homo sapiens, UniProt P08684); assay: Inhibition of CYP3A4; format: ADME
[4] = Apparent permeability of the compound across human Caco2 cells; format: ADME, cell-based; settings: Caco-2
[5] = Selectivity ratio of CC50 for mock-infected human MT4 cells to EC50 for Human immunodeficiency virus 1 3B infected in human MT4 cells; format: ADME, cell-based; settings: read-out: Ratio CC50/EC50
Procedure, shortened: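 Ratio of two values run in parallel. CC50 came from mock-infected CMV-EGFP MT4 cells (150 000 cells/mL, 3 days, EGFP fluorescence). EC50 came from MT4-LTR-EGFP cells (150 000 cells/mL) infected with HIV-1 IIIB at MOI 0.01 with or without inhibitor, with replication read as EGFP fluorescence after 3 days. SI = CC50/EC50.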

Cytochrome P450 2D6 = Cytochrome P450 2D6 (Homo sapiens, UniProt P10635); assay: Inhibition of CYP2D6; format: ADME
Cytochrome P450 2C9 = Cytochrome P450 2C9 (Homo sapiens, UniProt P11712); assay: Inhibition of CYP2C9; format: ADME
[6] = Metabolic stability of the compound in human liver microsomes after 15 mins; format: ADME, Microsome; settings: read-out: Stability
[7] = Cytotoxicity against mock infected human MT4 cells after 3 days by EGFP fluorescence microscopic analysis; format: cell-based
Procedure, shortened: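 Mock-infected MT4 cells stably carrying a CMV-EGFP reporter, seeded at 150 000 cells/mL and cultured with or without serial compound concentrations. MT4 cells kept in RPMI 1640 with 10% heat-inactivated FCS, 2 mM L-glutamine, 0.1% NaHCO3, gentamicin and G418, at 37 °C under 5% CO2. After 3 days, proliferation was read as EGFP fluorescence, giving CC50.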

[8] = Dissociation constant, pKa of the compound; format: physicochemical
[9] = Lipophilicity, log D of the compound; format: physicochemical; settings: octanol/water
[10] = system: Human immunodeficiency virus 1; assay: Selectivity ratio of EC50 for Human immunodeficiency virus 1 HXB2 harboring reverse transcriptase K103N and Y181C mutant infected in human MT4 cells to EC50 for Human immunodeficiency virus 1 3B infected in human MT4 cells; format: functional

Sequence of Cytochrome P450 2C9 (P11712 whole entry): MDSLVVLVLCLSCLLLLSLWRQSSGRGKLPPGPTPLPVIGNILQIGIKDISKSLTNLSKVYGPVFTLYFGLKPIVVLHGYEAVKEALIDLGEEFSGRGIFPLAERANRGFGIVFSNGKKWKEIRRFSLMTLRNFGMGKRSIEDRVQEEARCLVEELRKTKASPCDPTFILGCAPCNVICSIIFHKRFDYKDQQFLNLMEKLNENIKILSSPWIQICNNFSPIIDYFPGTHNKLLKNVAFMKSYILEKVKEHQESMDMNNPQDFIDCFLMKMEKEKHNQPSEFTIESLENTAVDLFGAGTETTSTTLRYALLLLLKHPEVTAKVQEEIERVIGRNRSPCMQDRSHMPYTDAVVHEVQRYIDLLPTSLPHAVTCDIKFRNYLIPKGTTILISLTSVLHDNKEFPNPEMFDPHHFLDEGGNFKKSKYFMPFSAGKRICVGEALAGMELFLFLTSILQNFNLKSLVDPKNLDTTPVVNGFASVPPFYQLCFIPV
Sequence of Cytochrome P450 2D6 (P10635 whole entry): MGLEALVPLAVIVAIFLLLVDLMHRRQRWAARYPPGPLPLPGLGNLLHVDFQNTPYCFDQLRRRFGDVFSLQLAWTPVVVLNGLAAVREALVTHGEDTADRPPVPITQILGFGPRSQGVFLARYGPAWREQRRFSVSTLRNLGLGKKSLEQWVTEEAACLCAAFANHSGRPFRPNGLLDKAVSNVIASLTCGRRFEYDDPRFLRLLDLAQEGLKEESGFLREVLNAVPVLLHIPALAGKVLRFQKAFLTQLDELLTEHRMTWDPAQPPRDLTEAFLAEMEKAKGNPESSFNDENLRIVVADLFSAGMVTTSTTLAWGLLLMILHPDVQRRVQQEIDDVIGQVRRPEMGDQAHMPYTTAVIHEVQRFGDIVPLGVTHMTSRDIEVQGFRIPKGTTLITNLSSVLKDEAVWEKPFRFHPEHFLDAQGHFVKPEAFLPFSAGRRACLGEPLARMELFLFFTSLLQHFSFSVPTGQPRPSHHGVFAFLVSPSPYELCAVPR
Sequence of Cytochrome P450 3A4 (P08684 whole entry): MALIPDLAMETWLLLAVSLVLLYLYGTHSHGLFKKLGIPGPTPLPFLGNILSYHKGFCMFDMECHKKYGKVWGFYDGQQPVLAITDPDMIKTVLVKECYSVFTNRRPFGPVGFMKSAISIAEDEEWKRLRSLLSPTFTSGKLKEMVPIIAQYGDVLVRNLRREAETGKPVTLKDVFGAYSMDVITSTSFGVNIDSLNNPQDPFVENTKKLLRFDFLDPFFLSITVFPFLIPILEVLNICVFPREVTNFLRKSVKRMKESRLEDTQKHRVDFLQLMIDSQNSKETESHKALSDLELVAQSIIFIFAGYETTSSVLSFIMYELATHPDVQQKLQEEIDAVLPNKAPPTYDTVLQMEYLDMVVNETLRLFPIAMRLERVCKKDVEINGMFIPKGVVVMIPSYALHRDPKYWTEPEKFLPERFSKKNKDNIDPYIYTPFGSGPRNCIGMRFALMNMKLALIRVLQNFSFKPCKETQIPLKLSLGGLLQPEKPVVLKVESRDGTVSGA

Molecule `FC(F)(Sc1ncccn1)c1nc2ccccc2o1` has an EC50 [1] of 3.14 µM.
With `Cc1ccnc(SC(F)(F)c2nc3ccccc3o2)n1` the solubility [2] was 200 µM (≈ 58.7 µg/mL), the EC50 [3] was 67 µM and the “inhibition (INH)” value (Cytochrome P450 3A4) was < 30%. For the same molecule, the Papp [4] was 34.6 ×10⁻⁶ cm/s, the selectivity ratio [5] was > 800 and the “inhibition (INH)” value (Cytochrome P450 2D6) was < 30%. For the same molecule, the “inhibition (INH)” value (Cytochrome P450 2C9) was < 30%, the remaining at 0.25 h [6] was 90% and the CC50 at 72 h [7] was > 100 µM. For the same molecule, the pKa [8] was 3.6, the EC50 [1] was 0.11 µM and the logD [9] was 3.9.
With `Cc1cc(C)nc(SC(F)(F)c2nc3ccccc3o2)n1` the EC50 [3] was 77.2 µM, the selectivity ratio [5] was > 100 and the CC50 at 72 h [7] was > 98.4 µM. It also gave a pKa [8] of 1.3 and an EC50 [1] of 0.95 µM.
In the case of `Cc1ccnc(SC(F)(F)c2nc3cccc(C)c3o2)n1`, the EC50 [3] is reported as 55.4 µM, the selectivity ratio [5] is reported as > 490 and the CC50 at 72 h [7] is reported as > 98.4 µM. It also gave an EC50 [1] of 0.2 µM.
In the case of `Cc1ccnc(SC(F)(F)c2nc3cccc(Cl)c3o2)n1`, the EC50 [3] is reported as 60 µM, the selectivity ratio [5] is reported as > 700 and the CC50 at 72 h [7] is reported as > 98.4 µM. The “Ratio EC50” value [10] was 30 and the EC50 [1] was 0.14 µM.
With `Cc1ccnc(SC(F)(F)c2nc3c(C)cccc3o2)n1` the EC50 [3] was > 98.4 µM, the selectivity ratio [5] was > 570 and the CC50 at 72 h [7] was > 98.4 µM. The EC50 [1] was 0.17 µM.
In the case of `Cc1ccnc(SC(F)(F)c2nc3c(Cl)cccc3o2)n1`, the EC50 [3] is reported as 79 µM, the selectivity ratio [5] is reported as > 1000 and the CC50 at 72 h [7] is reported as > 98.4 µM. The “Ratio EC50” value [10] was 30 and the EC50 [1] was 0.098 µM.
With `Cc1cccc2oc(C(F)(F)Sc3nccc(N)n3)nc12` the EC50 [3] was > 20 µM, the selectivity ratio [5] was 24 and the CC50 at 72 h [7] was 20 µM. It also gave an EC50 [1] of 0.83 µM.
For `Nc1ccnc(SC(F)(F)c2nc3c(Cl)cccc3o2)n1`, the EC50 [3] was > 28 µM, the selectivity ratio [5] was < 1 and the CC50 at 72 h [7] was 28.8 µM. The “Ratio EC50” value [10] was 30 and the EC50 [1] was > 28 µM.
Work on `FC(F)(Sc1nccc(C2CC2)n1)c1nc2ccccc2o1` yielded an EC50 [3] of 67.9 µM, a selectivity ratio [5] of 484 and a CC50 at 72 h [7] of 77.5 µM. For the same molecule, the EC50 [1] was 0.16 µM.
With `CCc1ccnc(SC(F)(F)c2nc3ccccc3o2)n1` the EC50 [3] was 57 µM, the selectivity ratio [5] was > 15000 and the CC50 at 72 h [7] was > 98 µM. For the same molecule, the EC50 [1] was 0.0064 µM.
With `CC(C)c1ccnc(SC(F)(F)c2nc3ccccc3o2)n1` the EC50 [3] was > 98.4 µM, the selectivity ratio [5] was > 774 and the CC50 at 72 h [7] was > 98.4 µM. For the same molecule, the EC50 [1] was 0.13 µM.
With `Nc1ccnc(SC(F)(F)c2nc3ccccc3o2)n1` the EC50 [3] was > 33 µM, the selectivity ratio [5] was 129 and the CC50 at 72 h [7] was 33.5 µM. It also gave an EC50 [1] of 0.26 µM.
For `COCc1ccnc(SC(F)(F)c2nc3ccccc3o2)n1`, the EC50 [3] was > 98.4 µM, the selectivity ratio [5] was > 142 and the CC50 at 72 h [7] was > 98.4 µM. It also gave an EC50 [1] of 0.66 µM.
With `Cc1ccnc(S(=O)(=O)C(F)(F)c2nc3ccccc3o2)n1` the EC50 [3] was > 61 µM, the selectivity ratio [5] was 8 and the CC50 at 72 h [7] was 61 µM. For the same molecule, the EC50 [1] was 7.9 µM.
With `CC(=O)Nc1ccnc(SC(F)(F)c2nc3ccccc3o2)n1` the EC50 [3] was > 98.4 µM, the selectivity ratio [5] was > 2.3 and the CC50 at 72 h [7] was > 98.4 µM. The EC50 [1] was 43.3 µM.
For `c1cnc(SCc2nc3ccccc3o2)nc1`, the EC50 [1] was 35.3 µM.
